tim10-1 inh: tim10-1 yeast growth inhibition; S. cerevisiae tim10-1 ts strain growth, BacTiter-Glo, 24 h; inhibition, % at 20 µM; 330,000 tested, 2.2% active; AID 463190;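 active means inhibition of at least 40%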;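 further: mutant grown at 25 °C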
XBP1 UPR activ: activators of adaptive arm of unfolded protein response (XBP1); AID 463104; CHO-XBP1 luciferase reporter, IRE1-XBP1 UPR activation, luminescence; percent of tunicamycin response, DMSO as zero; 330,000 tested, 0.33% active; activation, % at 20 µM;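 active means versus positive control, 20 µM dose yields 30% or more activation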
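Test system: CHO-XBP1 luciferase reporter cells | Buffer or medium: Serum-containing F12 medium, 10% FBS | Schedule: 6 h compound exposure at 37 °C, 5% CO2 | Detection: Steady-Glo luciferase glow luminescence, 10 min after reagent addition | Read-out basis: Activation, % of tunicamycin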
TIM10 inh: TIM10 yeast growth inhibition. S. cerevisiae TIM10 strain growth, BacTiter-Glo luminescence, 24 h. inhibition, % at 10 µM. 330,000 tested, 1.4% active;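 active means inhibition of 40% or more at the single tested concentration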;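 further: wild-type TIM10 isogenic control strain grown at permissive 25 °C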
CHOP UPR activ: activators of apoptotic arm of unfolded protein response (CHOP); activation, % at 10 µM; CHO-CHOP luciferase reporter, UPR activation, luminescence; percent of tunicamycin response over DMSO baseline; 330,000 tested, 0.34% active;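 active means at 10 µM dose, activation of 40% or more, normalized to positive control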
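Dosing – one dose, 10 µM in 0.5% DMSO · System – CHO-CHOP cells, stable luciferase reporter of PERK-eIF2a-CHOP signalling · Input – 500 cells/well · Control set – tunicamycin 10 µg/mL final as positive, DMSO-only wells as negative · Timing – 6 h compound treatment, 37 °C · Measure – % activation vs tunicamycin · Technique – luminescence read with Steady-Glo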
tim23-1 inh: growth inhibitors of tim23-1 mutant yeast. S. cerevisiae tim23-1 growth, BacTiter-Glo luminescence, 24 h. inhibition, % at 20 µM. 330,000 tested, 1.3% active. AID 463212;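 active means growth inhibition of the mutant yeast at or above 50%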;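 further: temperature-sensitive mutant grown at 25 °C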
tim10-1 conf: confirmation of tim10-1 mutant yeast growth inhibitors; shares compounds with tim10-1 inh; S. cerevisiae tim10-1 ts strain growth, BacTiter-Glo, 24 h; inhibition, % at 20 µM; 7,400 tested, 56% active;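 active means inhibition of yeast growth at or above a set limit in either of two repeat tests at 20 µM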;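 further: tim10-1 mutant grown at permissive 25 °C to find synthetic lethal compounds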
Each line names hits and unclear results; the compound was inactive in the other large screens (follow-up assays come after a bar, where shown). Only some compounds are listed: those with a hit (about 3.9% of all), similar ones and a draw of the others.

Cc1cccc(NC(=S)N/C(=N/S(=O)(=O)c2ccccc2)c2ccccc2)c1	tim10-1 inh 42.1 | tim10-1 conf inactive
O=C(N/N=C/C=C/c1ccco1)c1cnccn1	none
Cc1ccc(C(=O)O/N=C(\c2ccccc2)c2cccnc2)cc1	tim10-1 inh 42 | tim10-1 conf 36
O=C(/C=C/c1ccco1)Nc1ccccc1N1CCCC1	tim10-1 inh 53.2 | tim10-1 conf 46.0
O=C(CSc1nnc(NC(=O)c2ccccc2F)s1)NCC1CCCO1 (stereo not drawn)	none
CCn1c(SCC(=O)NC2CCCC2)nnc1C(C)NC(=O)c1ccccc1Br (stereo not drawn)	none
CC(Oc1ccc(C#N)cc1)C(=O)N1CC=C(c2ccccc2)CC1 (stereo not drawn)	none
CC(C)Oc1ccc(C(=O)NC2(C(F)(F)F)NC(=O)N(CCCc3ccccc3)C2=O)cc1 (stereo not drawn)	tim10-1 inh 42.8 | tim10-1 conf inactive
COc1ccc(OC)c(C2C(C(=O)c3cccs3)=C(O)C(=O)N2CCN2CCOCC2)c1 (stereo not drawn)	none
Clc1ccccc1CN(Cc1ccccc1)c1ncnc2nc[nH]c12	tim10-1 inh 41.4 | tim10-1 conf inactive
COc1cc(/C=C2\SC(=O)NC2=O)ccc1OCC(=O)N1CCOCC1	none
O=C(Nc1cccnc1)C1CCCN(c2ncnc3c2nc2n3CCCCC2)C1 (stereo not drawn)	none
COc1cc(/C=C2\SC(N3CCc4ccccc4C3)=NC2=O)cc(OC)c1OC	none
O=C(NC1CCCCC1)c1cc2cc(Br)ccc2o1	none
Cc1cccc(C(=O)O/N=C(\c2ccccc2)c2cccnc2)c1	none
Cc1cc(C(F)(F)F)n(-c2nc(C(=O)N/N=C/c3ccc(F)cc3)cs2)n1	tim10-1 inh 42 | tim10-1 conf inactive
O=C(NCc1ccccc1Cl)[C@@H]1CCCN1S(=O)(=O)c1ccc(Cl)cc1	none
COc1ccccc1C(=O)Nc1ccc(S(=O)(=O)N2CCCCC2)cc1	tim10-1 inh 48 | tim10-1 conf 40
COC(=O)c1ccccc1NC(=O)C1CCCN(S(=O)(=O)c2ccccc2)C1 (stereo not drawn)	tim10-1 inh 40 | tim10-1 conf inactive
C=CCn1c(=O)c2ccccc2n2c(SCC(N)=O)nnc12	none
Cc1cc(C)c2c(NC(=S)NC(=O)c3ccccc3)nn(C)c2n1	tim10-1 inh 50.3 | tim10-1 conf inactive
Cc1ccc([N+](=O)[O-])cc1NC(=S)NC(=O)CC(C)(C)C	tim10-1 inh 43.4 | tim10-1 conf inactive
Nc1ncnc2c1ncn2[C@@H]1O[C@H](CNC(=O)[C@@H]2C[C@H](F)CN2)[C@@H](O)[C@H]1O	none
CCCCN(Cc1ccc(C(=O)N[C@H](C(=O)O)C(C)C)cc1)C(=O)C(c1ccccc1)c1ccccc1	none
N/C(=N\OC(=O)CC1CCCCC1)c1ccc([N+](=O)[O-])cc1	tim10-1 inh 70.3 | tim10-1 conf 51.1
Cc1ccc(/C=C/C(=O)N2CCCC(C(N)=O)C2)o1 (stereo not drawn)	none
COc1ccc2c(c1)C1C=CCC1C(c1cc3c(cc1Br)OCO3)N2 (stereo not drawn)	tim10-1 inh 50.7 | tim10-1 conf 38.2
Cc1ccccc1Cn1c(=O)n(C)c(=O)c2sccc21	none
CC(=O)Oc1ccc2c(=O)c(-c3ccccc3)coc2c1	tim10-1 inh 42.5 | tim10-1 conf 32.0
CCCCCCSc1ccc([C@H]2N[C@@](C)(C(=O)OC)[C@H]3C(=O)N(C)C(=O)[C@@H]23)cc1	tim10-1 inh 44.5 | tim10-1 conf 34.9
O=C(O)c1ccc2c(c1)C(=O)N(c1cccc(C(=O)/C=C/c3ccccc3)c1)C2=O	none
O=C(NC(Cc1ccccc1)C(=O)O)NC12CC3CC(CC(C3)C1)C2 (stereo not drawn)	none
Cc1sc2ncnc(N/N=C/c3cccc(O)c3)c2c1C	none
N#C/C(=C\c1ccc(-c2ccccc2[N+](=O)[O-])o1)C(N)=O	none
COC(=O)c1c(NC(=O)CN2CCC3(O)CCCCC3C2c2ccccc2OC)sc(C)c1C (stereo not drawn)	tim10-1 inh 40.0 | tim10-1 conf inactive
COc1ccc(C2CC(=O)c3cnc(Nc4cc(C)cc(C)c4)nc3C2)cc1 (stereo not drawn)	tim10-1 inh 46 | tim10-1 conf inactive
O=C(Nc1cc([N+](=O)[O-])ccc1F)c1ccc2ccccc2c1	none

Screens as filed in PubChem BioAssay.
